Assay results from the RNAGym collection of RNA variant scans (doi:10.1126/science.aae0568).
Fewer inactive variants are shown than the library holds.

B1: tRNA (parent)
chain: GUUCCGUUGGCGUAAUGGUAACGCGUCUCCCUCCUAAGGAGAAGACUGCGGGUUCGAGUCCCGUACGGAACG

Variants of: B1
Test: yeast fitness relative to wild type (ratio to wild type); higher = fitter; tRNA-Arg(CCU), competitive growth, 37 C, YPD
Outline: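 Variants of the tRNA-Arg(CCU) gene, chemically synthesised with a 3% per-site mutation rate at 69 sites, were placed at the native genomic locus in Saccharomyces cerevisiae. The pooled strains were competed in YPD at 37°C for 24 hours in six parallel replicates. Gene amplicons from the start population and from each end population were read by 100-nucleotide paired-end sequencing. Darwinian fitness relative to wild type came from changes in genotype frequencies; genotypes needed ≥ 100 starting reads, and estimates < 0.5 were set to 0.5.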
GUUCCGUUGGCGUAAUGGUAACGCGUCUCCCUCCUAACGAGAAGACUGCGGGUUCGAGUCCCGUACGGUACG [G38C A69U] gave a yeast fitness of 0.788.
Variant GUUCCGUUGGCGUAAUGGUAACGCGUCUCCCUCCUAACGAGAAGACUGCGGGUUCGAGUCCCGUACGGCACG [G38C A69C] has a yeast fitness of 0.722.
With GUUCCGUUGGCGUAAUGGUAACGCGUCUCCCUCCUAACGAGAAGACUGCGGGUUCGAGUCCUGCACGGAUCG [G38C C62U U64C A70U] the yeast fitness was no more than 0.5.
GUUCCGUUGGCGUAAUGGUAACGCGUCUCCCUCCUAACGAGAAGAGUGCGGGUUGGAGUCGCGUACGGAACG [G38C C46G C55G C61G] showed a yeast fitness of no more than 0.5.
GUUCCGUUGGCGUAAUGGUAACGCGUCUCCCUCCUAACGAGAAGACUGCGGGUUCGAGUCCUGUACGGAUCG [G38C C62U A70U] showed a yeast fitness of 0.533.
GUUCCGUUGGCGUAAUGGUAACGCGUCUCCCUCCUAACGACAAGACUGCGGGUUCGAGUCUCGUACGGAGCG [G38C G41C C61U A70G] showed a yeast fitness of no more than 0.5.
GUUCCGUUGGCGUAAUGGUAACGCGUCUCCCUCCUAACGACAAGACUGCGGGUUUGAGUCCCGUACCGAACG [G38C G41C C55U G67C] showed a yeast fitness of no more than 0.5.
With GUUCCGUUGGCGUAAUGGUAACGCGUCUCCCUCCUAACGAGAAGACUGCGGGUUCGACUCCCGAACGGAACG [G38C G58C U64A] the yeast fitness was 0.621.
For GUUCCGUUGGCGUAAUGGUAACGCGUCUCCCUCCUAACGAGAAGGCUGCGGGUUCGAGACCCGUACGGAACG [G38C A45G U59A], the yeast fitness was no more than 0.5.
In the case of GUUCCGUUGGCGUAAUGGUAACGCGUCUCCCUCCUAACGAGAAGACUGCGGGUUCGAGUCCCGUACCGAACG [G38C G67C], the yeast fitness is reported as 0.748.
Variant GUUCCGUUGGCGUAAUGGUAACGCGUCUCCCUCCUAACGAGAAGACUGCGGGUUCGAGUCCCGUAGUGAACG [G38C C66G G67U] has a yeast fitness of no more than 0.5.
GUUCCGUUGGCGUAAUGGUAACGCGUCUCCCUCCUAACGAGAAGACUGCGGGUUCGAGUCCCGUACGAAUCG [G38C G68A A70U] showed a yeast fitness of no more than 0.5.
Work on GUUCCGUUGGCGUAAUGGUAACGCGUCUCCCUCCUAACGAGAAGACUGUGGGUUCGAGUCCCGUACGGAACG [G38C C49U] yielded a yeast fitness of 0.67.
With GUUCCGUUGGCGUAAUGGUAACGCGUCUCCCUCCUAACGAGAAGAAUGCGGGUUCGAGUCCCGUACGGAACG [G38C C46A] the yeast fitness was 0.819.
Variant GUUCCGUUGGCGUAAUGGUAACGCGUCUCCCUCCUAACUAGAAGACUGCGGGUUCGAGUACCGUACGGAACG [G38C G39U C60A] has a yeast fitness of no more than 0.5.
Work on GUUCCGUUGGCGUAAUGGUAACGCGUCUCCCUCCUAACGAGAAGAUUGCGGGUUCGAGUCCCGUACGGUGCG [G38C C46U A69U A70G] yielded a yeast fitness of no more than 0.5.
GUUCCGUUGGCGUAAUGGUAACGCGUCUCCCUCCUAACGAGAAGACUGCAGGUUCGAGUCCCGUACGGAGCG [G38C G50A A70G] showed a yeast fitness of 0.527.
Variant GUUCCGUUGGCGUAAUGGUAACGCGUCUCCCUCCUAACGAGAAGACUGCGGGUUCGAGUACCGUACGGAACG [G38C C60A] has a yeast fitness of no more than 0.5.
Variant GUUCCGUUGGCGUAAUGGUAACGCGUCUCCCUCCUAACGAGAAGACCGCGGGUUCGAGUCCCGUACGGAACG [G38C U47C] has a yeast fitness of 0.757.
Variant GUUCCGUUGGCGUAAUGGUAACGCGUCUCCCUCCUAACGAGAAGACGGCGGGUUCGAGUCCCGUACGGAACG [G38C U47G] has a yeast fitness of 0.538.
GUUCCGUUGGCGUAAUGGUAACGCGUCUCCCUCCUAACGAGAAGACUGCGGGUUCGAGUUCCGUACGCAACG [G38C C60U G68C] showed a yeast fitness of no more than 0.5.
Variant GUUCCGUUGGCGUAAUGGUAACGCGUCUCCCUCCUAACCAGAAGAUUGCGGGUUCGAGUCCCGUAUGGUACG [G38C G39C C46U C66U A69U] has a yeast fitness of no more than 0.5.
In the case of GUUCCGUUGGCGUAAUGGUAACGCGUCUCCCUCCUAACGACAAGACUGCGGGUCCGAGUCCCGUGCGGAACG [G38C G41C U54C A65G], the yeast fitness is reported as no more than 0.5.
Variant GUUCCGUUGGCGUAAUGGUAACGCGUCUCCCUCCUAACCAGAAGACUGCGGGUUCCAGUCCCGUACGAAACG [G38C G39C G56C G68A] has a yeast fitness of no more than 0.5.
GUUCCGUUGGCGUAAUGGUAACGCGUCUCCCUCCUAACGAGAAGACUGCGGGUUCGAGUCCCGUACGGAUCG [G38C A70U] gave a yeast fitness of 0.628.
With GUUCCGUUGGCGUAAUGGUAACGCGUCUCCCUCCUAACGAGAAGACUGGGGGUGCGAGUCCCGUACGGAACG [G38C C49G U54G] the yeast fitness was 0.621.
With GUUCCGUUGGCGUAAUGGUAACGCGUCUCCCUCCUAACGAGAAGACUGCGGGUUGGAGUCCCGUACGGCACG [G38C C55G A69C] the yeast fitness was 0.579.
Variant GUUCCGUUGGCGUAAUGGUAACGCGUCUCCCUCCUAACGACAAGACUGCUGGUUCGAGUCCCGUGCGGAACG [G38C G41C G50U A65G] has a yeast fitness of no more than 0.5.
Work on GUUCCGUUGGCGUAAUGGUAACGCGUCUCCCUCCUAACGAGAAGACUGCGGGUUCGAGUCCCGUACUGAUCG [G38C G67U A70U] yielded a yeast fitness of no more than 0.5.
With GUUCCGUUGGCGUAAUGGUAACGCGUCUCCCUCCUAACGAGAAGACUGCGGGUACGAGGCCCGUCCGGAACG [G38C U54A U59G A65C] the yeast fitness was 0.692.
In the case of GUUCCGUUGGCGUAAUGGUAACGCGUCUCCCUCCUAACGAGAAGACUGCGGGUUCGCGUCCCGUACGGAACG [G38C A57C], the yeast fitness is reported as 0.535.
GUUCCGUUGGCGUAAUGGUAACGCGUCUCCCUCCUAACGAGAAGACUGCGGGUACGAGUCCCGUACGGAACG [G38C U54A] gave a yeast fitness of 0.615.
In the case of GUUCCGUUGGCGUAAUGGUAACGCGUCUCCCUCCUAACGAGAAGACUGCGGGUUCGAGUCCUGUACGGUACG [G38C C62U A69U], the yeast fitness is reported as 0.603.
In the case of GUUCCGUUGGCGUAAUGGUAACGCGUCUCCCUCCUAACGAGAAGACUGCGGGUUCGAGUCCCGUACAGUACG [G38C G67A A69U], the yeast fitness is reported as 0.537.
GUUCCGUUGGCGUAAUGGUAACGCGUCUCCCUCCUAACGAGAAGACCGCGGGUUCGAGUCCCGUUCGGAACG [G38C U47C A65U] showed a yeast fitness of no more than 0.5.
GUUCCGUUGGCGUAAUGGUAACGCGUCUCCCUCCUAACGAGAAGACUGCAGGGUCGAGUCCCGUACGAAACG [G38C G50A U53G G68A] gave a yeast fitness of 0.597.
With GUUCCGUUGGCGUAAUGGUAACGCGUCUCCCUCCUAACGAGAAGACUGCGGGUUCAAAUCCCGUCCGGAACG [G38C G56A G58A A65C] the yeast fitness was no more than 0.5.
In the case of GUUCCGUUGGCGUAAUGGUAACGCGUCUCCCUCCUAACGAGAAGACUGCGGGUACGAGUCCCGUGCGGAACG [G38C U54A A65G], the yeast fitness is reported as no more than 0.5.
